Converted amounts (≈) assume the structure as drawn.
Experiments:
[1] = system: HaCaT; experiment: Cytotoxicity against human HaCaT cells after 48 hrs by sulforhodamine B assay; format: cell-based
[2] = system: MCF7; experiment: Antiproliferative activity against human MCF7 cells assessed as tumor growth inhibition after 48 hrs by sulforhodamine B assay; format: functional; conditions: MCF7, 48 h
Outline: (§1)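 Tumor cells grown in RPMI 1640 with 5% fetal bovine serum, with penicillin/streptomycin in experimental cultures. Exposed in 96-well plates to samples in DMSO/RPMI at 0.25, 2.5, 25 and 250 µg/mL, 37 °C, 5% CO2, 48 h. Fixed with 50% trichloroacetic acid before (T0) and after treatment, protein stained with sulforhodamine B and read at 540 nm. GI50, TGI and LC50 in µg/mL from dose-response curves by non-linear regression.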

[3] = system: NCI/ADR-RES; experiment: Antiproliferative activity against human NCI/ADR-RES cells assessed as tumor growth inhibition after 48 hrs by sulforhodamine B assay; format: functional; outline: as §1
[4] = system: 786-0; experiment: Antiproliferative activity against human 786-0 cells after 48 hrs by sulforhodamine B assay; format: functional; conditions: 786-0, 48 h; outline: as §1
[5] = system: U-251; experiment: Antiproliferative activity against human U251 cells after 48 hrs by sulforhodamine B assay; format: functional; conditions: U-251, 48 h; outline: as §1
[6] = system: NCI-H460; experiment: Antiproliferative activity against human NCI-H460 cells assessed as tumor growth inhibition after 48 hrs by sulforhodamine B assay; format: functional; conditions: NCI-H460, 48 h; outline: as §1
[7] = Antiproliferative activity against human OVCAR3 cells assessed as tumor growth inhibition after 48 hrs by sulforhodamine B assay; format: functional; conditions: OVCAR-3, 48 h; outline: as §1
[8] = Antiproliferative activity against human PC3 cells after 48 hrs by sulforhodamine B assay; format: functional; conditions: PC-3, 48 h; outline: as §1
[9] = system: NCI/ADR-RES; experiment: Antiproliferative activity against human NCI/ADR-RES cells after 48 hrs by sulforhodamine B assay; format: functional; outline: as §1
[10] = system: MCF7; experiment: Antiproliferative activity against human MCF7 cells after 48 hrs by sulforhodamine B assay; format: functional; conditions: MCF7, 48 h; outline: as §1
[11] = Antiproliferative activity against human PC3 cells assessed as tumor growth inhibition after 48 hrs by sulforhodamine B assay; format: functional; conditions: PC-3, 48 h; outline: as §1
[12] = Antiproliferative activity against human OVCAR3 cells after 48 hrs by sulforhodamine B assay; format: functional; conditions: OVCAR-3, 48 h; outline: as §1
[13] = system: 786-0; experiment: Antiproliferative activity against human 786-0 cells assessed as tumor growth inhibition after 48 hrs by sulforhodamine B assay; format: functional; conditions: 786-0, 48 h; outline: as §1
[14] = system: NCI-H460; experiment: Antiproliferative activity against human NCI-H460 cells after 48 hrs by sulforhodamine B assay; format: functional; conditions: NCI-H460, 48 h; outline: as §1
[15] = system: U-251; experiment: Antiproliferative activity against human U251 cells assessed as tumor growth inhibition after 48 hrs by sulforhodamine B assay; format: functional; conditions: U-251, 48 h; outline: as §1
[16] = system: HaCaT; experiment: Cytotoxicity against human HaCaT cells assessed as tumor growth inhibition after 48 hrs by sulforhodamine B assay; format: cell-based
Outline: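 Non-tumor lines (human HaCaT keratinocytes; Vero) in RPMI 1640 with 5% FBS, with penicillin/streptomycin added to experimental cultures. 48 h exposure at 0.25–250 µg/mL (DMSO/RPMI), 37 °C, 5% CO2. TCA fixation at time zero and at end, sulforhodamine B protein stain, absorbance 540 nm. TGI (total growth inhibition) from non-linear regression of the dose-response curve.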

Structure (SMILES)	LC50 [1] [µg/mL]	TGI [2] [µg/mL]	TGI [3] [µg/mL]	GI50 [4] [µg/mL]	GI50 [5] [µg/mL]	TGI [6] [µg/mL]	TGI [7] [µg/mL]	GI50 [8] [µg/mL]	GI50 [9] [µg/mL]	GI50 [10] [µg/mL]	TGI [11] [µg/mL]	GI50 [12] [µg/mL]	TGI [13] [µg/mL]	GI50 [14] [µg/mL]	TGI [15] [µg/mL]	TGI [16] [µg/mL]
CCCCCCCC/C=C\CCCCCCCC(=O)N[C@@H](C)c1ccccc1	6.4 (≈ 16.6 µM)	43 (≈ 112 µM)	7.1 (≈ 18.4 µM)	10.3 (≈ 26.7 µM)	5.1 (≈ 13.2 µM)	49.3 (≈ 128 µM)	45.5 (≈ 118 µM)	13.7 (≈ 35.5 µM)	0.3 (≈ 0.778 µM)	7.17 (≈ 18.6 µM)	47.1 (≈ 122 µM)	10.5 (≈ 27.2 µM)	45.8 (≈ 119 µM)	15.2 (≈ 39.4 µM)	17.8 (≈ 46.2 µM)	36.8 (≈ 95.4 µM)
CCCCCCCCCCCCCCCCCC(=O)NCCO [N-(2-HYDROXYETHYL)STEARAMIDE]	117.7 (≈ 359 µM)	> 250	> 250	–	117 (≈ 357 µM)	> 250	> 250	75.6 (≈ 231 µM)	158 (≈ 481 µM)	130 (≈ 395 µM)	> 250	158 (≈ 481 µM)	> 250	–	> 250	> 250
CCCCCCCCCCCCCCCC(=O)NCc1ccccc1	–	> 250	> 250	–	–	> 250	> 250	–	–	–	> 250	–	> 250	–	> 250	> 250
CCCCCC[C@@H](O)C/C=C\CCCCCCCC(=O)N1CCCCC1	2.6 (≈ 7.11 µM)	14.8 (≈ 40.5 µM)	22.7 (≈ 62.1 µM)	24.2 (≈ 66.2 µM)	14.8 (≈ 40.5 µM)	23.3 (≈ 63.7 µM)	24.2 (≈ 66.2 µM)	23.3 (≈ 63.7 µM)	22.7 (≈ 62.1 µM)	6.3 (≈ 17.2 µM)	16.6 (≈ 45.4 µM)	16.6 (≈ 45.4 µM)	10.7 (≈ 29.3 µM)	10.7 (≈ 29.3 µM)	6.3 (≈ 17.2 µM)	12.8 (≈ 35 µM)
CCCCCCCCCCCCCCCCCC(=O)N1CCCC1	6.3 (≈ 18.7 µM)	39.9 (≈ 118 µM)	43.5 (≈ 129 µM)	14 (≈ 41.5 µM)	8 (≈ 23.7 µM)	56.8 (≈ 168 µM)	68.5 (≈ 203 µM)	9.4 (≈ 27.8 µM)	7.1 (≈ 21 µM)	7.4 (≈ 21.9 µM)	36 (≈ 107 µM)	7.3 (≈ 21.6 µM)	48.4 (≈ 143 µM)	10.8 (≈ 32 µM)	32.5 (≈ 96.3 µM)	27.4 (≈ 81.2 µM)
CCCCCCCCCCCCCCCCCC(=O)N[C@H](C)c1ccccc1	–	> 250	> 250	–	161 (≈ 414 µM)	> 250	> 250	–	25.7 (≈ 66.3 µM)	0.06 (≈ 0.155 µM)	> 250	–	> 250	–	> 250	> 250
CCCCCCCC/C=C/CCCCCCCC(=O)N[C@@H](C)c1ccccc1	24.6 (≈ 63.8 µM)	> 250	> 250	–	–	> 250	> 250	–	–	110 (≈ 286 µM)	> 250	21.7 (≈ 56.3 µM)	> 250	–	> 250	> 250
CCCCC/C=C\C/C=C\CCCCCCCC(=O)N[C@@H](C)c1ccccc1	1.3 (≈ 3.39 µM)	38.6 (≈ 101 µM)	16.4 (≈ 42.8 µM)	3.2 (≈ 8.34 µM)	0.7 (≈ 1.82 µM)	38.9 (≈ 101 µM)	20 (≈ 52.1 µM)	6.8 (≈ 17.7 µM)	3 (≈ 7.82 µM)	5.3 (≈ 13.8 µM)	7.7 (≈ 20.1 µM)	3.5 (≈ 9.12 µM)	7.7 (≈ 20.1 µM)	6.1 (≈ 15.9 µM)	5.1 (≈ 13.3 µM)	77.2 (≈ 201 µM)
CCCCC/C=C\C/C=C\CCCCCCCC(=O)N1CCCCC1	4.2 (≈ 12.1 µM)	44.2 (≈ 127 µM)	63.2 (≈ 182 µM)	58.4 (≈ 168 µM)	44.2 (≈ 127 µM)	53.6 (≈ 154 µM)	58.4 (≈ 168 µM)	53.6 (≈ 154 µM)	63.2 (≈ 182 µM)	22.1 (≈ 63.6 µM)	48.9 (≈ 141 µM)	48.9 (≈ 141 µM)	29.1 (≈ 83.7 µM)	29.1 (≈ 83.7 µM)	22.1 (≈ 63.6 µM)	30.5 (≈ 87.7 µM)
CCCCCCCCCCCCCCCC(=O)NCCO [PALMIDROL]	–	> 250	> 250	–	–	> 250	> 250	–	158 (≈ 527 µM)	–	> 250	–	> 250	–	> 250	> 250
